# Assay outcomes deposited in PubChem BioAssay by Johns Hopkins Ion Channel Center.
# RGS4 inh: RGS4 inhibitors, primary screen, cell-based, HEK293 M3R inducible RGS4, calcium flux; B-score at 10 µM; AID 463165, 2010; hit rate 0.45% among 310,000; Fluo-4 calcium flux; hits give high values; triggered by carbachol at its EC20;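 active means B-score, a plate-corrected calcium signal, over three deviations above library mean, with baseline fluorescence within five deviations of library mean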;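 further: RGS4 expression induced by doxycycline in cells with stable M3 receptor; B-score is computed from the integrated fluorescence ratio over baseline after carbachol; higher B-score means a larger calcium signal and so more RGS4 inhibition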
# Target sequence (P49798 whole entry, looked up): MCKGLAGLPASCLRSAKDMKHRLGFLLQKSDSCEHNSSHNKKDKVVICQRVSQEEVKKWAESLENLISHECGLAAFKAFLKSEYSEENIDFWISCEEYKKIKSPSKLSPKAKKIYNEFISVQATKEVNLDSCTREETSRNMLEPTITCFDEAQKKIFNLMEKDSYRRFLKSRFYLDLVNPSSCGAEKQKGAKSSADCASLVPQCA
# MrgX1 antag: antagonists of human MrgX1 receptor, primary screen, HEK293 cells, Fluo-4 calcium flux; BAM8-22 antagonism; hits give low values; Mas-related G-protein coupled receptor member X1 (Homo sapiens), Q96LB2; B-score at 10 µM; hit rate 1.3% among 310,000;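 active means calcium-response B-score plate-corrected more than 3 library SD below zero, starting fluorescence within 5 deviations, no agonist response on first addition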;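 further: peak minus trough fluorescence over baseline after final BAM8-22 challenge near maximal dose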
# Target sequence (Q96LB2 whole entry, looked up): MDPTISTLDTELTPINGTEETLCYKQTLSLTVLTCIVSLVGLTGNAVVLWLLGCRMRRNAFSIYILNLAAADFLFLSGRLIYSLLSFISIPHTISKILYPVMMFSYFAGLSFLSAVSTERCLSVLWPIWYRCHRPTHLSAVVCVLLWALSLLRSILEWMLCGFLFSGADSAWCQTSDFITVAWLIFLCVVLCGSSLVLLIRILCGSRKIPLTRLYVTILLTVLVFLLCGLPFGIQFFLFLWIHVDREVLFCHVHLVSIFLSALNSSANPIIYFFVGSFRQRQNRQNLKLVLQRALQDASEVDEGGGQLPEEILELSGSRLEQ
# MrgX1 allo act: positive allosteric modulators of MrgX1, primary screen, HEK293 cells, Fluo-4 calcium flux | FDSS; hits give high values | B-score at 10 µM | hit rate 0.63% among 310,000 | AID 588675, 2011;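 active means plate-corrected calcium response at least 3 library SD above typical, normal starting fluorescence, not activating the receptor alone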;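 further: compound read alongside a low EC10 to EC30 dose of BAM8-22 agonist; peak minus trough fluorescence over baseline measured at the second addition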
# RGS4 pot: RGS4 potentiators or activators, primary screen, cell-based, HEK293 M3R inducible RGS4, calcium flux; hit rate 0.92% among 310,000; carbachol calcium flux Fluo4; hits give low values; B-score at 10 µM;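 active means B-score of the integrated calcium signal more than 4 SD below the library mean, with starting fluorescence not abnormally high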;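 further: negative B-score means reduced calcium response which marks RGS4 activation or potentiation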
#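 Also added: carbachol at ECmax as muscarinic agonist stimulus; Assay system: HEK293 cells with stable M3R and inducible RGS4; Timing: overnight RGS4 induction, 30 min dye load 37 °C, 20 min compound RT; Measured by: Fluo4-AM (2 µM) calcium-flux fluorescence, kinetic read.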
# MrgX1 agonist: agonists of human MrgX1 receptor, primary screen, HEK293 cells, Fluo-4 calcium flux. hit rate 0.44% among 310,000. Fluo-4 calcium fluorescence, agonist mode; hits give high values. B-score at 10 µM. Mas-related G-protein coupled receptor member X1 (Homo sapiens), Q96LB2;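 active means calcium response B-score plate-corrected fluorescence ratio at least 3 library SD, with starting fluorescence B-score inside 5 SD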
#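 System: HEK293 cells stably expressing human MrgX1 receptor; Dosing: test compound in the initial addition of three; Schedule: overnight plating, then 30 min 37 °C plus 30 min room-temperature dye loading; Detection: kinetic calcium dye fluorescence, Fluo-4 NW; Controls: per-plate positive and negative controls for Z′ factor.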
# Active calls of the source: *; i = inactive; . = no result given. In the library only some 3.5% were active in any assay of this set; here they are far more common.
SMILES,RGS4 inh,MrgX1 antag,MrgX1 allo act,RGS4 pot,MrgX1 agonist
C(=Nc1cccc2c(N=Cc3ccco3)cccc12)c1ccco1,i,i,i,i,39*
CC(=O)Nc1ccccc1OCC(=O)c1cc(C)n(Cc2cccs2)c1C,i,i,i,i,48*
CCOc1ccc(CCNC(=O)c2ccc3ccccc3n2)cc1OCC,i,i,i,i,i
CCOC(=O)CN(C(=O)CNC(=O)c1ccco1)C(C(=O)NC1CCCC1)c1ccccc1OCC (stereo not drawn),i,-5.4*,i,i,i
COc1ccccc1C(=O)NCCNC(=O)c1ccc(C)nc1,i,i,i,i,i
N#CC1=C(N)OC2=C(C(=O)CCC2)C12CCC1(CC2)OCCO1,i,i,i,i,i
COc1ccc(OC)c(NC(=O)c2ccc(NC3=NC4CS(=O)(=O)CC4S3)cc2)c1 (stereo not drawn),i,i,i,i,i
O=C(CCN1CCCCCC1)c1ccccc1,.,i,i,.,31*
Cn1c(C(=O)N(Cc2ccccc2)Cc2cccs2)cc2sccc21,i,i,i,-7.8*,i
Cc1cc(-n2cccn2)ccc1CN1CCN(CC(C)C)C(CCO)C1 (stereo not drawn),i,i,i,-7.3*,i
C=CCOC(=O)C1=C(C)NC(=S)C(C#N)(CC=C)C1c1ccccc1Cl (stereo not drawn),i,i,i,i,i
CCOc1ccc(S(=O)(=O)N2CCC(C(=O)NCc3ccncc3)CC2)cc1Cl,i,i,i,i,i
Cc1ccc(NC(=O)C2CCN(S(=O)(=O)c3c(C)noc3C)CC2)cc1C,i,i,i,i,i
CCn1c2ccccc2c2cc(/C=N/n3cn[nH]c3=S)ccc21,i,i,i,i,i
CC(C)[N+](C)(C)CC#CC(O)(c1ccccc1)c1ccccc1,i,i,i,-7.8*,i
COc1ccc(C(=O)NCc2nnc(SCC(=O)NCCc3ccccc3)o2)cc1,i,i,i,i,i
Cc1cc(=O)n2nc(N3CCCC(C(=O)N4CCc5ccccc54)C3)sc2n1 (stereo not drawn),i,i,i,-7.7*,i
O=C(Oc1ccc(Cl)c2cccnc12)N1CCOCC1,i,i,i,i,i
COC(=O)CC1COc2ccccc2N1C(=O)c1ccc(OC)cc1 (stereo not drawn),i,i,i,i,i
Cc1nnc(SC(C)C(=O)NC2CCCCC2C)s1 (stereo not drawn),i,i,i,i,i
Clc1ccc(SCc2cc(Cl)nc(-c3ccccc3)n2)cc1,i,i,i,-7*,i
CC(C)NC(=O)CCc1nc2cccnc2n1-c1ccccc1,i,i,i,i,i
CCOC(=O)C1=C(C)N=c2s/c(=C\c3ccc(OC(C)=O)cc3)c(=O)n2C1/C=C/c1ccccc1 (stereo not drawn),i,i,i,-11*,i
CCCCc1cc(=O)oc2cc(OCC(=O)Nc3ccccn3)ccc12,i,i,i,i,i
Cc1cccc(N(CC(O)CON=C2c3ccccc3-c3ccccc32)S(C)(=O)=O)c1 (stereo not drawn),i,-4.9*,i,i,i
SMILES,RGS4 inh,MrgX1 antag,MrgX1 allo act,RGS4 pot,MrgX1 agonist
CCCc1nn2c(=O)cc(CSCC(=O)Nc3ccc(OC)cc3)nc2s1,i,i,i,i,i
CCOC(=O)C1=C(CSc2nc(-c3ccccc3)ccc2C#N)OC(N)=C(C#N)C1c1cccnc1 (stereo not drawn),i,-6.1*,i,i,i
COc1ccc(-n2c3c(cc(C#N)c2=O)C(=O)CCC3)cc1,i,i,11*,i,i
Cc1nn(-c2ccccc2)c(N2CCCC2)c1/C=N/Nc1ccc(S(=O)(=O)Nc2ccccc2)cc1[N+](=O)[O-],i,-5.1*,i,i,i
COc1ccc(-n2cccc2/C=C2\C(=N)N3N=C(C(C)C)SC3=NC2=O)cc1,i,i,i,i,i
Cc1ccc(C(=O)c2no[n+]([O-])c2C(=O)c2ccc(C)cc2)cc1,i,i,i,-8.8*,31*
C/C(=N\NC(=O)CNC(=O)c1ccccc1F)c1ccco1,i,i,i,i,i
CCOc1ccc(C(=O)CCN2CCCCC2)cc1,i,i,i,i,i
COc1ccc(CNS(=O)(=O)CCNC(=O)c2ccc(OC)cc2)cc1,i,-4.9*,i,i,i
CCC1CCCCN1S(=O)(=O)c1ccc(C(=O)Nc2nnc(-c3ccccc3Cl)o2)cc1 (stereo not drawn),i,i,i,i,38*
O=C1Nc2ccc(Br)cc2/C1=C/c1ccc(C(=O)O)cc1,8*,i,i,i,i
COc1ccc2c(C=O)cn(C)c2c1,i,i,i,i,i
COc1cc(/C=N\N=C2/SC(CC(=O)O)C(=O)N2c2ccc(O)cc2)ccc1O (stereo not drawn),i,-8.2*,i,i,i
O=C1CCC2S/C(=C/Nc3ccc(C(F)(F)F)cc3)C(=O)N12 (stereo not drawn),i,-4.8*,i,i,i
CCC[N+]1(CC#CC(O)(c2ccccc2)C2CCCCC2)CCCCC1 (stereo not drawn),i,i,i,-8.2*,i
COc1ccc(Cl)c2sc(N(CCN(C)C)C(=O)c3ccc4c(c3)OCCO4)nc12,i,i,i,i,i
COCCOC(=O)/C(=C\c1cc(C(C)(C)C)c(O)c(C(C)(C)C)c1)C(C)=O,i,i,6.6*,i,i
Cc1onc(-c2ccccc2)c1C(=O)NNC(=S)NC(=O)/C=C/c1cccs1,i,i,i,i,58*
Cc1ccc(C(=O)Nc2c(N)nc(SCC(=O)Nc3cc(C)on3)[nH]c2=O)cc1,i,-6.4*,i,i,i
COc1cc(/C=C2/NC(=O)N(c3cccc(Cl)c3)C2=O)ccc1O,i,i,i,i,i
Cc1ccc2nc(-c3ccncc3)c(NC3CCCC3)n2c1,i,i,i,i,i
